Measured values pooled from the literature.
Compare with care: the assays were run in different laboratories.
CHRM5: Muscarinic acetylcholine receptor M5 (CHRM5, Homo sapiens, UniProt P08912)
TPR: Trypanothione reductase (TPR, Trypanosoma cruzi, UniProt P28593)

CC(C)(O)[C@@H](Nc1nc(Cl)nc2c1ncn2[C@H]1[C@H](O)[C@H](O)[C@]2(CO)C[C@H]12)C1CC1
Ki (CHRM5; ligand displacement, radioligand): 2.73 µM

CNC1CC(c2ccc(Cl)c(Cl)c2)c2ccccc21 (stereo not drawn)
IC50 (TPR; enzyme activity, inhibitor, absorbance): 7.26 µM

CSCC[C@H](NC(=O)[C@H](CC(C)C)NC(=O)[C@H](Cc1cnc[nH]1)NC(=O)CNC(=O)[C@@H](NC(=O)[C@H](C)NC(=O)[C@H](Cc1c[nH]c2ccccc12)NC(=O)[C@H](CCC(N)=O)NC(=O)[C@H](CC(N)=O)NC(=O)CNC(=O)[C@H](CC(C)C)NC(=O)[C@H](CCCN=C(N)N)NC(=O)[C@H](CCC(N)=O)NC(=O)[C@@H]1CCC(=O)N1)C(C)C)C(N)=O
EC50 (Bombesin receptor subtype-3 (Brs3, Mus musculus, UniProt O54798); calcium signal, agonist, fluorescence): > 10 µM

[O]=[V]([OH])([OH])[OH]
IC50 (Tyrosyl-DNA phosphodiesterase 2 (TDP2, Homo sapiens, UniProt O95551); enzyme activity, inhibitor, absorbance): 40000 µM

CC(C)(C)[C@H](Nc1nc(Cl)nc2c1ncn2[C@H]1[C@H](O)[C@H](O)[C@]2(CO)C[C@H]12)C1CC1
Ki (CHRM5; ligand displacement, radioligand): > 6.2 µM

C=CCn1c2cc(OC(=O)CCCCN3CCN(Cc4ccccc4C(F)(F)F)CC3)ccc2c2ccnc(C)c21
IC50 (Cholinesterase (BCHE, Homo sapiens, UniProt P06276); enzyme activity, inhibitor, Ellman): 0.357 µM

Cc1cc(C)c2[nH]c(=O)c(CN(CCO)C(=S)Nc3ccc(N4CCOCC4)cc3)cc2c1
EC50 (Beta-glucuronidase (uidA, Escherichia coli, UniProt P05804); enzyme activity, inhibitor): 3.1 µM

C/C=C1\NC(=O)[C@@H](NC(=O)[C@@H](NC(=O)C/C(=C/Cl)CC)C(C)C)[C@@H](C)OC(=O)[C@H](C(C)C)NC(=O)[C@H](Cc2ccc(O)cc2)N(C)C(=O)[C@H](Cc2ccccc2)N2C(=O)[C@H](CC[C@H]2O)NC1=O
IC50 (Proteinase K (PROK, Engyodontium album, UniProt P06873); enzyme activity, inhibitor, fluorescence): > 5 µM

CC1=NCCc2c1[nH]c1cc(O)ccc21
IC50 (Tyrosine-protein phosphatase non-receptor type 12 (PTPN12, Homo sapiens, UniProt Q05209); enzyme activity, inhibitor, fluorescence): 35 µM

CNC(=O)[C@@]12C[C@@H]1[C@@H](n1cnc3c(NC)nc(C#Cc4ccc(Cl)s4)cc31)[C@H](O)[C@@H]2O
Ki (Sodium-dependent noradrenaline transporter (SLC6A2, Homo sapiens, UniProt P23975); ligand displacement, radioligand; cell membranes): > 10 µM

O=c1c2ccccc2[se]n1-c1ccccc1
IC50 (TPR; enzyme activity, inhibitor, absorbance): 1.36 µM

CC(C)C[C@H](NC(=O)[C@H](Cc1ccccc1)NC(=O)c1cnccn1)B(O)O
IC50 (Plasma kallikrein (KLKB1, Homo sapiens, UniProt P03952); enzyme activity, inhibitor): 2 µM

O=C(Nc1cccc(-c2ccn3c(CC4CC4)nnc3c2C(F)(F)F)c1)c1ccc(S(=O)(=O)F)cc1
EC50 (Metabotropic glutamate receptor 3 (GRM3, Homo sapiens, UniProt Q14832); calcium signal, agonist): > 50.1 µM

CCCCc1cc2cc(-n3nc(C)c4c3CC(C)(C)CC4=O)cc(N[C@H]3CC[C@H](O)CC3)c2c(=O)[nH]1
IC50 (Heat shock protein HSP 90-beta (HSP90AB1, Homo sapiens, UniProt P08238); ligand displacement, FP): 0.186 µM

CC(=O)Nc1ccc(O)cc1
Ki (Ribosyldihydronicotinamide dehydrogenase [quinone] (NQO2, Homo sapiens, UniProt P16083); enzyme activity, inhibitor): > 1000 µM
